Screening results from PubChem BioAssay.
This is a sample that favours compounds with a hit; in the whole collection about 1% have one here.
CaV13 FRET inh = Disruptors of the CACNA1D IQ motif to Ca2+-dependent inactivation inhibitor domain association, primary screening, Förster resonance energy transfer in intact living … | 0.098% of 340,000 active | HEK cells, CFP/YFP FRET ICDI-IQ, plate reader, 10 min; percent FRET-ratio fall versus neutral wells | inhibition, % at 12.3 µM;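 active = mean replicate inhibition of at least 30% and at least 1% of replicates passing that level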;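 also: 0% = median of the neutral control wells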
GSIS activator = GLuc luminescence reporter in INS-1E cells, primary screen for activators of glucose-dependent secretion of insulin; INS-1E GLuc reporter insulin secretion, 2-3 h; activation, % at 16.6 µM; 0.61% of 370,000 active; AID 743287;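 active = lowest replicate activation of at least 40%, so every replicate reaches that level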;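 also: 0% = median of neutral control wells and 100% = median of IBMX positive control wells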
XiGFP reactiv = X-chromosome reactivation activator | activation, % at 7.58 µM | XiGFP mouse fibroblasts, % GFP-positive cells imaging, 3 d; cells co-treated with 5-aza-dC sensitizer; scaled so ellipticine positive control = 100% | 0.055% of 360,000 active | AID 743238;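 active = mean normalized replicate activation at least 10% and every replicate at or above 10%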;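 also: 0% = median of on-plate neutral control wells and 100% = ellipticine 6 µM median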
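System: SV40-immortalized XiGFP fibroblast cells, line 68-5-11 / Incubation: 3-day compound exposure, then 15 min fixation at room temperature / Compound: single concentration per compound, delivered by pin transfer / Buffer or medium: DMEM plus 5-aza-dC sensitizer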
FXN GAA850 act = increases GAA850 frataxin promoter reporter activity; activation, % at 6 µM; 0.56% of 360,000 active; HEK293 lucGAA850 FXN promoter luciferase reporter, 24 h; percent of 10 µM SAHA response; AID 540364;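 active = activation above the average of all compounds screened plus 3 SD, cutoff fixed separately per campaign, cut at about 7.5% in these data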;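 also: 0% = DMSO wells and 100% = 10 µM SAHA wells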
GAA30 FXN cntr = counter-screen for GAA850 frataxin promoter activators: GAA30 promoter activation; shares compounds with FXN GAA850 act; HEK293 lucGAA30 FXN promoter luciferase, 24 h; DMSO = 0%, 5 µM ipriflavone = 100%; activation, % at 6 µM; 66% of 1,900 active; AID 588350;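 active = mean activation above the mean of solvent-only control wells plus 3 SD, cut at about 22% in these data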;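 also: counterscreen of GAA850 promoter hits where activity marks nonselective or luminescence artifacts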
GAA850 confirm = GAA850 FXN promoter activation confirmation. shares compounds with FXN GAA850 act. HEK293 lucGAA850 FXN promoter luciferase reporter, 24 h; 100% = activation by SAHA. activation, % at 6 µM. 86% of 1,900 active. AID 588351;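 active = mean activation above a set limit taken from the primary screen, cut at about 8% in these data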;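 also: 0% = DMSO wells and 100% = 10 µM SAHA wells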
* hit, by the source's call; . = no result given.

SMILES	CaV13 FRET inh	GSIS activator	XiGFP reactiv	FXN GAA850 act	GAA30 FXN cntr	GAA850 confirm
Oc1ccc(Nc2ccnc3cc(Cl)ccc23)cc1	-17.9	7.3	0.0	10.2*	38.9*	10.9*
O=C(C1COc2ccccc2O1)N1CCc2ccccc21 (configuration not stated)	-8.7	11.8	.	8.0*	72.7*	31.6*
CNC[C@H]1Oc2ccc(NC(=O)Nc3c(C)noc3C)cc2C(=O)N([C@@H](C)CO)C[C@@H]1C	.	17.4	0.1	.	.	.
N#C[C@@H]1[C@H](c2ccccc2C2=CCCCC2)[C@H](CO)N1S(=O)(=O)c1cccc(F)c1	.	-2.0	0.0	.	.	.
CN(C)C(=O)CSC1c2ccccc2C(=O)N1c1ccccc1 (configuration not stated)	-7.7	6.1	.	0.5	.	.
CCCn1cnc2c(cnn2-c2ccc(F)cc2)c1=O	-5.4	-1.3	.	10.0*	58.6*	17.6*
C[C@H]1CN([C@@H](C)CO)C(=O)c2cccc(NC(=O)c3cnccn3)c2O[C@H]1CN(C)CC1CCCCC1	.	3.8	0.0	.	.	.
Cc1cc(C)n2nc(-c3cccc(Br)c3)cc2n1	-1.5	6.9	0.0	9.1*	106.5*	44.0*
O=C(NCCN1CCOCC1)c1cc(-c2cccs2)on1	-5.6	-16.4	.	17.4*	115.9*	55.5*
O=C(Nc1cccc(C(F)(F)F)c1)C(=O)N1CCCCC1	-4.0	-2.9	0.0	8.1*	52.7*	21.2*
CCOC(=O)c1sc(-c2ccc(Br)cc2)cc1N	-7.9	-3.5	.	15.9*	116.6*	42.8*
NC(=O)C1CC(=O)N(c2ccc(OCc3ccc(Cl)cc3)cc2)C1 (configuration not stated)	-19.0	-8.8	0.2	8.3*	74.4*	25.5*
CCOC1OC2C(CO)OC(n3cnc4c(N)ncnc43)C2O1 (configuration not stated)	-7.3	.	0.4	10.7*	28.4*	9.2*
CCOC(=O)[C@@H]1[C@H]2COc3ccc(Br)cc3[C@@H]2N2C(=O)N(c3cccc(Cl)c3)C(=O)[C@@]12C	-5.1	1.4	0.5	9.9*	-8.5	0.1
COc1cc(/C=C/C(=O)c2ccc([N+](=O)[O-])o2)ccc1O	-3.3	-30.8	20.5*	12.2*	-115.0	-28.4
CC(=O)N(C)C[C@H]1Oc2cc(-c3cccc(C#N)c3)ccc2S(=O)(=O)N([C@@H](C)CO)C[C@H]1C	.	18.5	-1.2	.	.	.
Cc1noc(C)c1S(=O)(=O)N(C)C[C@@H]1OCCCC[C@H](C)Oc2ccc(NS(=O)(=O)c3cccs3)cc2C(=O)N([C@H](C)CO)C[C@H]1C	.	0.0	-0.5	.	.	.
CCn1c(SCC(=O)NCCc2ccc(OC)c(OC)c2)nc2c([nH]c3ccccc32)c1=O	-3.8	-2.0	-0.1	14.1*	26.2*	8.2*
Oc1ccc(/C=N/Nc2ccnc3cc(Cl)ccc23)c(O)c1	-20.1	25.6	68.1*	12.2*	59.7*	18.8*
CCOC(=O)C1=C(C)NC(C)=C(C(=O)OC)C1c1cccc(Cl)c1Cl (configuration not stated)	-4.7	14.2	0.3	2.1	.	.
Nc1n[nH]c(N)c1N=Nc1ccc(Cl)cc1	-14.4	.	0.1	8.7*	71.0*	14.7*
C[C@H]1CN([C@@H](C)CO)S(=O)(=O)c2ccc(C#CCN(C)C)cc2O[C@@H]1CN(C)Cc1cccnc1	.	11.7	-0.9	.	.	.
CC(C)NC(=O)Nc1ccc2c(c1)C(=O)N([C@H](C)CO)C[C@@H](C)[C@@H](CN(C)Cc1ccc3c(c1)OCO3)OCCCC[C@H](C)O2	.	-3.0	0.0	.	.	.
CC(C)=NNc1ncnc2nc[nH]c12	-15.6	.	0.0	7.5	.	.
O=C(Oc1c(CN2CCOCC2)cc(Cl)c2cccnc12)c1ccccc1F	-6.2	-11.1	0.5	7.7*	11.6	14.0*
SMILES	CaV13 FRET inh	GSIS activator	XiGFP reactiv	FXN GAA850 act	GAA30 FXN cntr	GAA850 confirm
CCOC(=O)[C@H]1[C@H]2COc3ccc(Br)cc3[C@@H]2N2C(=O)c3c(C)cc(C)cc3NC(=O)[C@@]12C	-0.3	.	0.0	14.4*	28.3*	18.6*
COc1cccc(NC(=O)N2CC(=O)N3[C@H](CO)[C@H](c4ccc(C5=CCCCC5)cc4)[C@@H]3C2)c1	.	-26.0	0.0	.	.	.
O=C(Nc1ccc(Cl)c(Cl)c1)C1=Cc2ccccc2OC1	.	.	.	9.1*	85.9*	34.5*
O=C(N/N=C/c1ccccn1)c1ccc(Cl)c(Cl)c1	-6.9	-0.2	0.0	9.1*	-108.1	-30.0
C/C=C/c1ccc([C@@H]2[C@@H](C#N)N(c3ncc(CC)s3)[C@@H]2CO)cc1	.	-1.2	0.4	.	.	.
C[C@H](CO)N1C[C@H](C)[C@H](CN(C)Cc2ccc(C(=O)Nc3ccccc3N)cc2)Oc2ccc(NS(=O)(=O)c3cn(C)cn3)cc2C1=O	.	11.0	-0.7	.	.	.
